# Activity calls are given as the source filed them. The rule behind the calls is not given here.
# Tests used:
# A2780 = experiment: Anticancer activity against human A2780 cells after 48 hrs by SRB assay; type: functional; conditions: A2780, 48 h
# Summary of the method: (§1)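 Grown in RPMI 1640 with 10% FBS and 2 mM L-glutamine at 37 °C, 5% CO2. Seeded at densities set by doubling time, then preincubated 24 h. Continuous 48 h drug exposure at four concentrations (0.1, 1, 10, 100), triplicate wells. Fixed with cold TCA (final 10%) at 4 °C, 60 min. Stained with 0.4% SRB in 1% acetic acid, eluted with 10 mM Tris base, read at 540/690 nm. Percent growth versus control wells.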
# A-375 [1] = experiment: Induction of apoptosis in human A375 cells assessed as increase in p53 protein level at 4 uM after 24 hrs by Western blotting; type: functional, cell-based
# Summary of the method: (§2)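 A375 cells treated 24 h, then lysed in ice-cold RIPA buffer (1% NP-40, 0.5% deoxycholate, 0.1% SDS, protease inhibitors). Protein was quantified by Bradford, and 30 µg per lane run on 12% SDS-PAGE and transferred to PVDF. Blots were blocked 2 h at RT in TBST with 5% blocking powder, probed with primary antibody overnight at 4 °C, then HRP secondary (1:2000, 1 h RT), and read by chemiluminescence against β-actin loading control.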
# A-375 [2] = experiment: Cell cycle arrest in human A375 cells assessed as accumulation at S phase at 4 uM after 24 hrs using propidium iodide staining by FACS; type: functional
# Summary of the method: (§3)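 Treated A375 cells (24 h) were harvested with trypsin-EDTA and fixed in ice-cold 70% ethanol (4 °C, 30 min). After a PBS wash, they were incubated with 1 mg/mL RNase A (37 °C, 30 min) and stained with propidium iodide solution containing trisodium citrate and Triton X-100. DNA content was measured by flow cytometry on 20,000 events. Controls were DMSO-treated.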
# A-375 [3] = experiment: Induction of apoptosis in human A375 cells assessed as reduction in CDK2 protein level at 4 uM after 24 hrs by Western blotting; type: functional, cell-based
# Summary of the method: (§4)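 A375 cells were treated for 24 h and lysed in ice-cold RIPA buffer (1% NP-40, 0.5% deoxycholate, 0.1% SDS, protease inhibitors). Protein was quantified by Bradford assay, and 30 µg/lane was run on 12% SDS-PAGE and transferred to PVDF. Membranes were blocked 2 h at RT in TBST with 5% blocker, incubated with primary antibody overnight at 4 °C, then with HRP secondary (1:2000, 1 h, RT). Detection was by chemiluminescence, with β-actin as loading control.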
# KB = experiment: Anticancer activity against human KB cells after 48 hrs by SRB assay; type: functional; summary of the method: as §1
# A-375 [4] = experiment: Induction of apoptosis in human A375 cells assessed as caspase3 activation at 4 uM after 24 hrs by fluorimetry; type: functional, cell-based
# Summary of the method: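 Caspase-3 activity was measured by a fluorometric assay on lysates of treated and untreated A375 cells.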
# ZR-75-1 = experiment: Anticancer activity against human ZR-75-1 cells after 48 hrs by SRB assay; type: functional; conditions: ZR-75-1, 48 h
# Summary of the method: (§5)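 Cells grown in RPMI 1640 with 10% FBS and 2 mM L-glutamine, plated at densities set by doubling time, and preincubated 24 h at 37 °C, 5% CO2. Compounds were tested at four concentrations (0.1, 1, 10, 100) in triplicate wells with 48 h continuous exposure. Cells were fixed with cold TCA (10% final, 60 min, 4 °C) and stained with 0.4% SRB in 1% acetic acid (20 min, RT). Dye was eluted with 10 mM Trizma base and read at 540 nm (690 nm reference). Percent growth is relative to control wells, plate by plate.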
# A-375 [5] = experiment: Induction of apoptosis in human A375 cells assessed as increase in cytochromeC protein level at 4 uM after 24 hrs by Western blotting; type: functional, cell-based; summary of the method: as §2
# SiHa = experiment: Anticancer activity against human SiHa cells after 48 hrs by SRB assay; type: functional; summary of the method: as §5
# A-375 [6] = experiment: Cell cycle arrest in human A375 cells assessed as accumulation at G2/M phase at 4 uM after 24 hrs using propidium iodide staining by FACS; type: functional; summary of the method: as §3
# A-375 [7] = experiment: Cell cycle arrest in human A375 cells assessed as accumulation at G0/G1 phase at 4 uM after 24 hrs using propidium iodide staining by FACS; type: functional; summary of the method: as §3
# A-375 [8] = experiment: Induction of apoptosis in human A375 cells assessed as increase in PPAR protein level at 4 uM after 24 hrs by Western blotting; type: functional, cell-based; summary of the method: as §4
structure (smiles),measurement,setting,value
COc1cc(C2=NOC(c3cc(OC)c(OC)c(OC)c3)C2)ccc1OCCCOc1cc2c(cc1OC)C(=O)N1CCC[C@H]1C=N2 (some centres not stated),GI50,A2780,< 100 nM
same,Activity,A-375 [1],Active
same,Activity,A-375 [2],1.1%
same,Activity,A-375 [3],Active
same,GI50,KB,< 100 nM
same,Activity,A-375 [4],Active
same,GI50,ZR-75-1,< 100 nM
same,Activity,A-375 [5],Active
same,GI50,SiHa,< 100 nM
same,Activity,A-375 [6],0.4%
same,Activity,A-375 [7],98.5%
same,Activity,A-375 [8],Active

# — ChEMBL document CHEMBL1240422, “Design, synthesis and biological evaluation of 3,5-diaryl-isoxazoline/isoxazole-pyrrolobenzodiazepine conjugates as potential anticancer agents” (2010)
